Assay [1] concerns citrate concentration in INS-1 cells. As to the kind of experiment: Citrate quantification with Citron1 in INS-1 cells treated with glucose or BTC. The assay is classed as cell-based, rat. The method, boiled down:
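INS-1 cells express the direct-response citrate biosensor in the cytosol or in mitochondria and are imaged in Krebs-Ringer buffer, with 20 mM glucose then 2 mM test compound, or test compound without glucose. Concentrations are read from in situ titration curves in digitonin-permeabilized cells (cytosol n = 62, mitochondria n = 34 cells). Each value is the average of triplicates; s.e.m. is given.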

Assay [2] has as its system citrate concentration in HeLa cells. As to the kind of experiment: Imaging of glucose- or drug-induced citrate concentration changes in HeLa cells. The format is cell-based.
Assay [3] relates to Citroff1. The assay is classed as cell-based, HeLa. The note with it: read-out: in situ Kd (Citroff1); n = 26. The method, boiled down: (§1)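 HeLa cells (ATCC CCL-2) express the biosensor from a CMV promoter, untargeted (cytoplasmic/nuclear). Cells are imaged, permeabilized with digitonin, then titrated stepwise with citrate (0.1 to ∼20 mM) in the imaging buffer, allowing at least 250 s per step. The mean response versus citrate gives the in situ calibration curve, from 128 cells or 26 cells; s.e.m. is given.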

Assay [4] has as its target CF98. The assay is classed as binding. The note with it: read-out: Kd (CF98).
Assay [5] has as its system Citron1. The format is cell-based, HeLa. The note with it: read-out: in situ Kd (Citron1); n = 128. The method, boiled down: as §1
In assay [6] the test system is citrate concentration in INS-1 cells. The note with it: stimulatory glucose; cited from earlier work.

pKd: −log10 of the molar value. Structures can show the parent of a compound that is named as a salt.

With `O=C(O)c1cccc(C(=O)O)c1C(=O)O` [BTC, 1,2,3-benzenetricarboxylate], the “citrate concentration, following increase” value in assay [1] (2 mM BTC after glucose addition) was around 18 mM. Also, the “citrate concentration, pronounced decrease after treatment” value in assay [1] (2 mM BTC after glucose addition, from ∼25 mM) is listed as around 10 mM. Besides, in assay [1] (2 mM BTC in the absence of glucose, from ∼3 mM), the “citrate concentration after treatment” value was “less than 2 mM”.

In the case of `N#C/C(=C\c1cn(-c2ccccc2)c2ccccc12)C(=O)O` [UK-5099, reference compound], the “subsequent change of Citron1 fluorescence” value in assay [2] (HeLa mitochondria, 25 μM) is given as “sustained decrease”. Moreover, the “transient increase of Citron1 fluorescence” value in assay [2] (HeLa mitochondria, 25 μM, likely DMSO artifact per authors) was 20%.

In general, pKd refers to −log10 of the Kd, conventionally taken in molar units. Consider `O=C(O)CC(O)(CC(=O)O)C(=O)O` [citrate, citrate (2-hydroxypropane-1,2,3-tricarboxylate)], for which the pKd is 3.89 in assay [3], around 2.05 in assay [4] and 2.24 in assay [5].

Turning to `OC[C@H]1OC(O)[C@H](O)[C@@H](O)[C@@H]1O` (stereo partly drawn) [glucose], the “fold increase in the concentration of citrate” value in assay [6] was around 8 fold. In assay [1] (20 mM glucose, Krebs-Ringer buffer), the “cytosolic and mitochondrial citrate concentration after treatment” value was around 25 mM. Further, the “cytosolic citrate concentration change upon glucose addition” value in assay [2] (HeLa cells starved 0.5–1 h, 20 mM glucose) is “substantially increased”. Also, the “mitochondrial citrate change upon glucose addition” value in assay [2] (HeLa cells starved 0.5–1 h, mitochondria-localized Citron1) is given as “initial transient decrease followed by a slower increase”.

The values above are taken from publication PMC7453566 (ACS Central Science, 2020).
